Measurements from ChEMBL document CHEMBL1772975, “Novel potent and selective σ ligands: evaluation of their agonist and antagonist properties” (J Med Chem, 2011).
Calls of active or inactive are those of the source. No cut-off for these calls is given here.

Tests used:
[1] = target: Sigma non-opioid intracellular receptor 1 (Cavia porcellus, UniProt Q60492); experiment: Displacement of [3H]-(+)-pentazocine from sigma 1 receptor in guinea pig brain membranes after 150 mins; type: cell membranes, Membrane
Cavia porcellus = species: Cavia porcellus; experiment: Selectivity ratio of Ki for sigma 1 receptor in guinea pig brain membranes to Ki for sigma 2 receptor in guinea pig brain membranes; type: cell membranes
[2] = Displacement of [3H]DTG from sigma 2 receptor in guinea pig brain membranes after 120 mins; type: cell membranes, Cavia porcellus, Membrane
[3] = target: Sigma non-opioid intracellular receptor 1 (Cavia porcellus) (UniProt Q60492); experiment: Displacement of [3H]-(+)-pentazocine from sigma 1 receptor in guinea pig brain membranes after 150 mins in presence of 1 mM to 250 uM of phenytoin; type: cell membranes; details: Membrane
Procedure, shortened: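 Guinea pig brain [3H](+)-pentazocine competition binding run without phenytoin and with 250 μM or 1 mM phenytoin. Ki ratios (control/with phenytoin) computed. Hill analysis of competition curves. Cocaine served as the putative σ1 agonist control.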

[4] = target: Adrenergic receptor alpha-1 (Rattus norvegicus) (UniProt P15823+P23944+P43140); experiment: Binding affinity to adrenergic alpha1 receptor in rat cortex
Rattus norvegicus [5] = experiment: Potentiation of (-)-U50488H-induced antinociceptive activity in Sprague-Dawley rat assessed as mean AUC of thermal-stimulus induced tail flick latency for 60 mins at 1 mg/kg, sc treated 45 mins before (-)-U50488H challenge; type: functional; details: route subcutaneous
Procedure, shortened: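 Rats were pretreated sc with test compound at 1 mg/kg 45 min before the κ agonist (−)-U50,488H at 5 mg/kg sc. Thermal-stimulus tail flick latency was taken as percent change from basal over 60 min and summarised as MAUC after the last injection. Groups were compared with saline- and U50,488H-only groups, n = 8–10, mean ± SD, p < 0.05.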

[6] = target: D(1A) dopamine receptor (Rattus norvegicus) (UniProt P18901); experiment: Binding affinity to dopamine D1 receptor in rat striatum; type: tissue-based
[7] = target: D(2) dopamine receptor (Rattus norvegicus) (UniProt P61169); experiment: Binding affinity to dopamine D2 receptor in rat striatum; type: tissue-based
[8] = Binding affinity to dopamine D4.2 receptor
[9] = target: D(3) dopamine receptor (Rattus norvegicus) (UniProt P19020); experiment: Binding affinity to dopamine D3 receptor in rat olfactory tubercle; type: tissue-based
Rattus norvegicus [10] = experiment: Antinociceptive activity in Sprague-Dawley rat assessed as mean AUC of thermal-stimulus induced tail flick latency for 60 mins at 1 mg/kg, sc; type: functional, organism-based; parameters: dose 1 mg/kg
Procedure, shortened: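 Rats given test compound 1 mg/kg sc alone. Tail flick latency to thermal stimulation, expressed as percent change from basal, tracked over a 60 min window. Summarised as mean area under the curve (MAUC) after the last injection. Compared against saline-treated rats, n = 8–10 per group, mean ± SD, significance at p < 0.05.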

[11] = target: Mu-type opioid receptor (Rattus norvegicus) (UniProt P33535); experiment: Displacement of [3H]naloxone from mu opioid receptor in rat brain membranes; type: cell membranes
[12] = target: 5-hydroxytryptamine receptor 2A (Rattus norvegicus) (UniProt P14842); experiment: Binding affinity to 5-HT2A receptor in rat cortex; type: tissue-based
[13] = Agonist activity at sigma 2 receptor in guinea pig longitudinal muscle/myenteric plexus assessed as inhibition of electrically-induced contraction; type: functional; details: Cavia porcellus
Procedure, shortened: (§1)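 Guinea pig ileum preparation with sigma-1 receptors desensitized. Electrically evoked contractions recorded in an isolated organ bath; a dose-response curve was built from the inhibition of the evoked contractions.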

LNCaP = experiment: Antiproliferative activity against human LNCAP cells at 100 uM after 48 hrs; type: functional, cell-based
Procedure, shortened: (§2)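 LNCaP (hormone-sensitive) and PC3 (hormone-refractory) prostate tumour cells exposed to 100 μM compound for 48 h; antiproliferative effect measured. Haloperidol and haloperidol metabolite II run as references.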

[14] = Partial agonist activity at sigma 2 receptor in guinea pig longitudinal muscle/myenteric plexus assessed as inhibition of electrically-induced contraction; type: functional, Cavia porcellus; procedure, shortened: as §1
PC-3 = experiment: Antiproliferative activity against human PC3 cells at 100 uM after 48 hrs; type: functional, cell-based; procedure, shortened: as §2

Sequence of Sigma non-opioid intracellular receptor 1 (Q60492 whole entry): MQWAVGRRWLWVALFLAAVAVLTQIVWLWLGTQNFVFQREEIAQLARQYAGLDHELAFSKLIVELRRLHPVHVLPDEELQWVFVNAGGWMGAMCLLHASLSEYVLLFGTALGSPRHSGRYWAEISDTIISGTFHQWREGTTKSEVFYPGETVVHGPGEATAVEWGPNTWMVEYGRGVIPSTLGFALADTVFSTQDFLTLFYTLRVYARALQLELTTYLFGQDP
Sequence of Sigma non-opioid intracellular receptor 1 (Cavia porcellus) (Q60492 whole entry): as above
Sequence of 5-hydroxytryptamine receptor 2A (Rattus norvegicus) (P14842 whole entry): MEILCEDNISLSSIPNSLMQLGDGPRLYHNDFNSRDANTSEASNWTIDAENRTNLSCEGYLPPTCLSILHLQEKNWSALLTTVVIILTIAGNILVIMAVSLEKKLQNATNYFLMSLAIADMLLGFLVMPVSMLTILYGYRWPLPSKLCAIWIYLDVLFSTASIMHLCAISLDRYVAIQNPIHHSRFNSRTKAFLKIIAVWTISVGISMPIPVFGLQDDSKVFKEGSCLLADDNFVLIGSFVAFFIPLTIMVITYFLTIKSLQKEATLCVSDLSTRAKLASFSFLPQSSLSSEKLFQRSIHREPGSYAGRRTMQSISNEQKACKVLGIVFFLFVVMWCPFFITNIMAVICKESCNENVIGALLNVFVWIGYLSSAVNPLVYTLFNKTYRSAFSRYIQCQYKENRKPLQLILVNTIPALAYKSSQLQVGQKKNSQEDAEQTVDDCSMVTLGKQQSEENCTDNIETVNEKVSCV
Sequence of D(1A) dopamine receptor (Rattus norvegicus) (P18901 whole entry): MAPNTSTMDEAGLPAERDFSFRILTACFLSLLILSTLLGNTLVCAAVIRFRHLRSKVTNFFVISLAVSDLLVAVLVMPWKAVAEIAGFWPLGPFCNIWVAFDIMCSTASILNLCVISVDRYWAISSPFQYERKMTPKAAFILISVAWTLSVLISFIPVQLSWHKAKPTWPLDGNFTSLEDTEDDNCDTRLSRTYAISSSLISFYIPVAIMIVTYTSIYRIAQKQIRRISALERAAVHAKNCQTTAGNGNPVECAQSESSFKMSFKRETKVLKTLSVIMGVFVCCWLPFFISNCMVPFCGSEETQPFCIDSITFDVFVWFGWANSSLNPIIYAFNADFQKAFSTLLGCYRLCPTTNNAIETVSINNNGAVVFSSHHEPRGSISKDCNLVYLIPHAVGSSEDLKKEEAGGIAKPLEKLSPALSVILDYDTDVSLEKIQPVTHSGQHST
Sequence of D(3) dopamine receptor (Rattus norvegicus) (P19020 whole entry): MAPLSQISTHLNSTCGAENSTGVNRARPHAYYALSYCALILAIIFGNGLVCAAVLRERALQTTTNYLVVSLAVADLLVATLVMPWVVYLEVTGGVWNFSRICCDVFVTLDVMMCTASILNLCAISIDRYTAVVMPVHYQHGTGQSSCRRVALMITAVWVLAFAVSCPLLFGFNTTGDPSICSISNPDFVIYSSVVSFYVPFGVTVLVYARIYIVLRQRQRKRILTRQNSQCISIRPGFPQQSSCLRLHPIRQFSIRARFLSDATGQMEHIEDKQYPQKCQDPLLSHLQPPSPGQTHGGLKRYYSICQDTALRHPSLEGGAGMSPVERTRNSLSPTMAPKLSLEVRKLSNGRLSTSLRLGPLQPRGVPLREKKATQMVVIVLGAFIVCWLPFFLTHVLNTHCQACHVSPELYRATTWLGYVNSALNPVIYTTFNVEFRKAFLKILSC
Sequence of Mu-type opioid receptor (Rattus norvegicus) (P33535 whole entry): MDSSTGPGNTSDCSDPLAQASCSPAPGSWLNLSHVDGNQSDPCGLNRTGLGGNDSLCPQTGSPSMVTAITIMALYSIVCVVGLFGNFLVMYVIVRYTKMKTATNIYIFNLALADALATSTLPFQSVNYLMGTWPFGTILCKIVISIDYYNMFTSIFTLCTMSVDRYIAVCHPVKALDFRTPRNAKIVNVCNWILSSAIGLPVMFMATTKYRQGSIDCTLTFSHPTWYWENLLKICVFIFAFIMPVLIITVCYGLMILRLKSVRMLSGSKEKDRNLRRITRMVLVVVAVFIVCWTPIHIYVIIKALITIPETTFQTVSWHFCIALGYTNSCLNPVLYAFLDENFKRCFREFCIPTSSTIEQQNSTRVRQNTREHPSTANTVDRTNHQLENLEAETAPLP
Sequence of D(2) dopamine receptor (Rattus norvegicus) (P61169 whole entry): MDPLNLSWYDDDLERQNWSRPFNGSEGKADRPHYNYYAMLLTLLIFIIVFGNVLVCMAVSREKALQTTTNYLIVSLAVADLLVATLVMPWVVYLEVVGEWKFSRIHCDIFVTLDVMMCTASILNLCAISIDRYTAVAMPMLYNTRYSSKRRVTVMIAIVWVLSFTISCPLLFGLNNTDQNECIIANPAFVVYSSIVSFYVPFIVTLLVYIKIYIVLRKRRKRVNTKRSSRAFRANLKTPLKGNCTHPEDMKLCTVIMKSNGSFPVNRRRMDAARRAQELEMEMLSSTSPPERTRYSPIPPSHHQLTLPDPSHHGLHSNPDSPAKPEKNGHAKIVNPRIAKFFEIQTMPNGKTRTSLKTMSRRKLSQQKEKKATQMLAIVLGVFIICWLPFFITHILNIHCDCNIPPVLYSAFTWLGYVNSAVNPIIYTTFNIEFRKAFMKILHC

SMILES | Ki [1] [nM] | Ratio Ki (Cavia porcellus) | Ki [2] [nM] | also measured
COC(=O)[C@]1(c2ccccc2)C[C@@H]1CN1[C@@H]2CC[C@H]1C[C@@](O)(c1ccc(Cl)cc1)C2 | 44 | 1.3 | 58.3 | –
COC(=O)[C@H]1[C@@H](OC(=O)c2ccccc2)C[C@@H]2CC[C@H]1N2C | – | – | – | inhibition [3]: inactive
COC(=O)[C@]1(c2ccccc2)C[C@@H]1CN1CCC(O)(c2ccccc2)CC1 | 5.02 | 5.6 | 28.2 | –
COC(=O)[C@@]1(c2ccccc2)C[C@H]1CN1C2C=C(c3ccc(Cl)cc3)CC1CC2 (mixture of isomers) | 198 | 2.8 | 565 | –
COC(=O)[C@]1(c2ccccc2)C[C@@H]1CN1CCC(O)(c2ccc(Cl)cc2)CC1 | 3.95 | – | 21.9 | inhibition [3]: Active
COC(=O)[C@@]1(c2ccccc2)C[C@H]1CN1CCC(O)(c2ccccc2)CC1 | 7.01 | 81.4 | 571 | inhibition [3]: Active; Activity [4]: Active; Activity (Rattus norvegicus [5]): 118.2%; Activity [6]: Active; Activity [7]: Active; Activity [8]: Active; Activity [9]: Active; Activity (Rattus norvegicus [10]): inactive; Activity [11]: Active; Activity [12]: Active
COC(=O)[C@@]1(c2ccccc2)C[C@H]1CN1[C@@H]2CC[C@H]1C[C@@](O)(c1ccc(Cl)cc1)C2 | 520 | 0.05 | 25.2 | Activity [4]: Active; EC50 [13]: 2300 nM; Activity (LNCaP): Active; Alpha max [14]: 0.4; Activity [6]: Active; Activity (PC-3): Active; Activity [7]: Active; Activity [8]: Active; Activity [9]: Active; Activity [11]: Active; Activity [12]: Active
Cc1ccccc1NC(=N)Nc1ccccc1C [DITOLYLGUANIDINE] | – | – | 23 | –
O=C(CCCc1ccccc1)OC(CCCN1CCC(O)(c2ccc(Cl)cc2)CC1)c1ccc(F)cc1 (racemic) | 5.4 | 0.18 | 0.98 | –
COC(=O)[C@]1(c2ccccc2)C[C@@H]1CN1C2C=C(c3ccc(Cl)cc3)CC1CC2 (mixture of isomers) | 397 | 2.4 | 943 | –
COC(=O)[C@@]1(c2ccccc2)C[C@H]1CN1CCC(O)(c2ccc(Cl)cc2)CC1 | 5.61 | – | 23.4 | –
O=C(CCCN1CCC(O)(c2ccc(Cl)cc2)CC1)c1ccc(F)cc1 [HALOPERIDOL] | – | – | 16 | –
